From the RNAGym collection of RNA variant scans (doi:10.1002/anie.201605470)

B1: Osa-1-4 twister ribozyme (parent)
chain: CCGCCUAACACUGCCAAUGCCGGUCCCAAGCCCGGAUAAAAGUGGAGGGGGCGG

Variants of: B1
Assay: self-cleavage, relative activity (ratio to wild type); higher = more cleavage; co-transcriptional
Outline: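 A DNA template for a 54-nucleotide Oryza sativa twister ribozyme was synthesised with 97 % wild-type base and 1 % of each other base at the 48 positions downstream of the cleavage site. It was transcribed in vitro for 2 h at 37 °C, allowing co-transcriptional self-cleavage, then reverse-transcribed with a template-switching oligonucleotide, PCR-amplified and deep-sequenced. Cleavage status was scored from reads with or without upstream sequence. Relative activity is fraction cleaved normalised to wild type.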

Variant | self-cleavage
G45C G53C | 0.05
G45C G53A | 0.06
G45C G53U | 0.06
G44U U43C | 0.37
G44U U43G | 0.11
G44U U43A | 0.66
A46C C32U | 0.04
A46C C32G | 0.03
A46C C32A | 0.03
G44U G49U | 0.11
G44U G49A | 0.12
G44U G49C | 0.08
G45U U24G | 0.02
G45U U24C | 0.04
G45U U24A | 0.04
A46C C21G | 0.03
A46C C21A | 0.06
A46C C21U | 0.06
G45C G49C | 0.04
G45C G49A | 0.04
G45C G49U | 0.03
G44U G53A | 0.75
G44U G53U | 0.3
G44U G53C | 0.08

Variant | self-cleavage
A46C G48U | 0.02
A46C G48C | 0.03
A46C G48A | 0.04
G44U G51U | 0.19
G44U G51A | 0.69
G44U G51C | 0.07
A46C U43G | 0.05
A46C U43C | 0.05
A46C U43A | 0.06
A46C G44U | 0.06
A46C G44C | 0.06
A46C G44A | 0.05
G44C G51U | 0.16
G44C G51A | 0.67
G44C G51C | 0.07
A46C G54U | 0.19
A46C G54C | 0.08
A46C G54A | 0.09
A46G C15A | 0.06
A46G C15U | 0.04
A46G C15G | 0.04
G45A G50U | 0.13
G45A G50C | 0.06
G45A G50A | 0.23

Variant | self-cleavage
A46C G49C | 0.03
A46C G49U | 0.04
A46C G49A | 0.04
G45U U18A | 0.14
G45U U18C | 0.14
G45U U18G | 0.19
A46C G50C | 0.08
A46C G50U | 0.09
A46C G50A | 0.1
A46C G30U | 0.02
A46C G30A | 0.01
A46C G30C | 0.02
A46G A7C | 0.02
A46G A7G | 0.05
A46G A7U | 0.01
G45A G47C | 0.05
G45A G47U | 0.06
G45A G47A | 0.06
G45A G49A | 0.05
G45A G49C | 0.05
G45A G49U | 0.04
G45C G51U | 0.05
G45C G51A | 0.06
G45C G51C | 0.05

Variant | self-cleavage
A46G C11G | 0.04
A46G C11U | 0.06
A46G C11A | 0.06
G45C G50A | 0.08
G45C G50U | 0.06
G45C G50C | 0.07
G44U G45C | 0.06
G44U G45U | 0.08
G44U G45A | 0.1
A46G A8U | 0.03
A46G A8G | 0.04
A46G A8C | 0.03
A46C | 0.09
A46G | 0.08
G45U G48U | 0.04
G45U G48A | 0.04
G45U G48C | 0.04
G44C U12G | 0.08
G44C U12C | 0.31
G44C U12A | 0.4
G45U U37G | 0.21
G45U U37A | 0.09
G45U U37C | 0.17
G45C G47A | 0.05

Variant | self-cleavage
G45C G47C | 0.05
G45C G47U | 0.05
G44C U43A | 0.74
G44C U43G | 0.07
G44C U43C | 0.73
G45A | 0.52
G45U | 0.17
G45C | 0.06
G45A U43G | 0.06
G45A U43C | 0.09
G45A U43A | 0.09
A46C U24C | 0.04
A46C U24A | 0.02
A46C U24G | 0.01
G45U G54C | 0.06
G45U G54U | 0.2
G45U G54A | 0.1
G45C U12A | 0.06
G45C U12C | 0.05
G45C U12G | 0.05
A46C C14G | 0.03
A46C C14U | 0.03
A46C C14A | 0.02
A46G C9U | 0.03

Variant | self-cleavage
A46G C9A | 0.03
A46G C9G | 0.07
G44U U24A | 0.09
G44U U24C | 0.15
G44U U24G | 0.04
G45U G51U | 0.05
G45U G51C | 0.04
G45U G51A | 0.08
G45C G48C | 0.04
G45C G48A | 0.03
G45C G48U | 0.02
G44C G48C | 0.08
G44C G48A | 0.08
G44C G48U | 0.07
A46G C26G | 0.02
A46G C26A | 0.03
A46G C26U | 0.04
G45A U37G | 0.58
G45A U37A | 0.25
G45A U37C | 0.55
G44C G54C | 0.92
G44C G54A | 0.89
G44C G54U | 0.92
A46C A7G | 0.04

Variant | self-cleavage
A46C A7U | 0.02
A46C A7C | 0.03
A46C C9G | 0.05
A46C C9A | 0.03
A46C C9U | 0.02
G44C U18C | 0.83
G44C U18G | 0.64
G44C U18A | 0.88
G44C G50U | 1
G44C G50A | 0.5
G44C G50C | 0.81
A46C C20A | 0.04
A46C C20U | 0.07
A46C C20G | 0.03
A46C U18C | 0.06
A46C U18G | 0.14
A46C U18A | 0.06
G45U G50C | 0.07
G45U G50A | 0.12
G45U G50U | 0.09
A46C U37G | 0.09
A46C U37C | 0.07
A46C U37A | 0.05
